The structures appear in SMILES notation. Activity calls are given as the source filed them. No cut-off for these calls is given here.

One test concerns the target T1, Caspase-3 (Homo sapiens) (UniProt P42574).
T1 sequence (whole entry): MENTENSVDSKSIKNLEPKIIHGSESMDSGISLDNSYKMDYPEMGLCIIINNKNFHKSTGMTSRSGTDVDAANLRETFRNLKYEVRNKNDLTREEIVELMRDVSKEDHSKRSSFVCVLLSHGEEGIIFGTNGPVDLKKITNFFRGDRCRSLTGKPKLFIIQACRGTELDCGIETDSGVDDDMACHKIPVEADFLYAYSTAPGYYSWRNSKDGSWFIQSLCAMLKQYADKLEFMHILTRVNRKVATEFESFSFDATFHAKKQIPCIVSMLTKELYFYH
Kind of test: Inhibition of caspase 3 using DEVD-Rh110 as substrate incubated for 30 mins prior to substrate addition by fluorimetric analysis.

Test [1] deals with T2, Calpain-1 catalytic subunit (Homo sapiens) (UniProt P07384).
T2 sequence (whole entry): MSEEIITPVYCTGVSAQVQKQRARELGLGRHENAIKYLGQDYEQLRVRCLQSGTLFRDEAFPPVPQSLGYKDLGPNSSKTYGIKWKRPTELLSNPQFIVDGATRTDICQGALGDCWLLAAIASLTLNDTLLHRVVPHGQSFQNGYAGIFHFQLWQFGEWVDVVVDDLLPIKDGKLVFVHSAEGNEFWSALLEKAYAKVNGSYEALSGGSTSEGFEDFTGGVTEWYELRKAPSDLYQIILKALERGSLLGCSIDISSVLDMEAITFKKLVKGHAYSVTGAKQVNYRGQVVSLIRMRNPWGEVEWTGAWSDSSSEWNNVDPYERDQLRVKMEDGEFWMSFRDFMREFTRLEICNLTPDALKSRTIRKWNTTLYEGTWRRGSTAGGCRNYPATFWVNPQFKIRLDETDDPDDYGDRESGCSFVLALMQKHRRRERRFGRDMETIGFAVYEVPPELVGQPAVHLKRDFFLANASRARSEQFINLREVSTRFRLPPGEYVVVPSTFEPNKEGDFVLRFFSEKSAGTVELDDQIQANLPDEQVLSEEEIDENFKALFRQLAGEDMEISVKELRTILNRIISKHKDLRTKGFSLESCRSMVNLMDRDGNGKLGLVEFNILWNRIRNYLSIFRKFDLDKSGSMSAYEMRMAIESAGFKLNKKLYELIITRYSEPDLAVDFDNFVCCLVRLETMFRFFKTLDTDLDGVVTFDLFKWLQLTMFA
Kind of test: Inhibition of calpain1.

Test [2] addresses T3, Ubiquitin carboxyl-terminal hydrolase 5 (Homo sapiens) (UniProt P45974).
T3 sequence (whole entry): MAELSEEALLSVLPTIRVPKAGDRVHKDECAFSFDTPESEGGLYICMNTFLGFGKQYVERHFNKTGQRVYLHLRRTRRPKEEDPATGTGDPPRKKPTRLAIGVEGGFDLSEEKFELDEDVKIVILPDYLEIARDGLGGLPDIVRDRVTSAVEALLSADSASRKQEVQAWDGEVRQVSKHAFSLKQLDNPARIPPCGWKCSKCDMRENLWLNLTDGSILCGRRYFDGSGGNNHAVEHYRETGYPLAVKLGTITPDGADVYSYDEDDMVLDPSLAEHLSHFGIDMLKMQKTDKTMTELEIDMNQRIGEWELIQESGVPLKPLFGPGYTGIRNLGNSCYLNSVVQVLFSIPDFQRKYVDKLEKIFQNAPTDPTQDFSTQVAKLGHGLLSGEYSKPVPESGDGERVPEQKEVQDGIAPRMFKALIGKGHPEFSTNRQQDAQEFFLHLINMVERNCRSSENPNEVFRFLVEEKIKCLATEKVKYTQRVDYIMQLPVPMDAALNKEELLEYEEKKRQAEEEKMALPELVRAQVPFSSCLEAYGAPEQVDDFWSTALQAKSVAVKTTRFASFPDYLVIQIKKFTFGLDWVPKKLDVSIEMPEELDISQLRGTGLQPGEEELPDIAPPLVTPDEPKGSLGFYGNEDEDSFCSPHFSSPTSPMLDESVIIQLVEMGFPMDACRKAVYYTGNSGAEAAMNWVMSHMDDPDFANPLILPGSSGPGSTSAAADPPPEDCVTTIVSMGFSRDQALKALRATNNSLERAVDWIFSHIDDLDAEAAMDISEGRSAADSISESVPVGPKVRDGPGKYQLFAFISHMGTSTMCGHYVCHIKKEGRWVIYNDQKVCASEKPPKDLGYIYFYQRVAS
Kind of test: Inhibition of USP5 by Ub-CHOP reporter assay.

In test [3] the target is T4, Ubiquitin carboxyl-terminal hydrolase 21 (Homo sapiens) (UniProt Q9UK80).
T4 sequence (whole entry): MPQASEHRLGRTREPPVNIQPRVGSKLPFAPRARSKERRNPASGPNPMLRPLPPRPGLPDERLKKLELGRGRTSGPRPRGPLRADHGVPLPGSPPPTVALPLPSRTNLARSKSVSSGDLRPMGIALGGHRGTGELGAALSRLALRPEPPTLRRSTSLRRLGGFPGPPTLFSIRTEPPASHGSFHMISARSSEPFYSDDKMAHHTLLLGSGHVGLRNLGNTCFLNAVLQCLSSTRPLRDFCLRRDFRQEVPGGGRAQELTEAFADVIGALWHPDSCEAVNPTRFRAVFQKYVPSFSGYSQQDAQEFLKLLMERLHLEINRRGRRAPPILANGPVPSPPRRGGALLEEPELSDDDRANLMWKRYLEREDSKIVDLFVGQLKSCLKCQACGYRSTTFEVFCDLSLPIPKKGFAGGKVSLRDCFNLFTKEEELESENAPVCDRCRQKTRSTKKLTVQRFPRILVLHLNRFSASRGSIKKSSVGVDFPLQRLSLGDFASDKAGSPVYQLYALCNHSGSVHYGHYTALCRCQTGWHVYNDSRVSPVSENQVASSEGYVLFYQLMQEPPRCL
Kind of test: Inhibition of HIs6-tagged USP21 by Ub-CHOP reporter assay.

For test [4], the target named is Ubiquitin carboxyl-terminal hydrolase 7 (Homo sapiens, UniProt Q93009). Kind of test: Inhibition of USP7 in human HCT116 cells assessed as increase in p21 level at 30 uM incubated up to 48 hrs by Western blot analysis relative to control. Format: cell-based. Conditions: HCT-116. The essentials: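 HCT-116 human colon cancer cells were incubated with 30 μM compound or with vehicle (0.3% DMSO). Lysates were separated by SDS-PAGE and Western blotted with antibodies to p53 and p21, with actin as the loading standard. Treated cells were compared with DMSO controls.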
Chain of Ubiquitin carboxyl-terminal hydrolase 7 (Q93009 whole entry, looked up): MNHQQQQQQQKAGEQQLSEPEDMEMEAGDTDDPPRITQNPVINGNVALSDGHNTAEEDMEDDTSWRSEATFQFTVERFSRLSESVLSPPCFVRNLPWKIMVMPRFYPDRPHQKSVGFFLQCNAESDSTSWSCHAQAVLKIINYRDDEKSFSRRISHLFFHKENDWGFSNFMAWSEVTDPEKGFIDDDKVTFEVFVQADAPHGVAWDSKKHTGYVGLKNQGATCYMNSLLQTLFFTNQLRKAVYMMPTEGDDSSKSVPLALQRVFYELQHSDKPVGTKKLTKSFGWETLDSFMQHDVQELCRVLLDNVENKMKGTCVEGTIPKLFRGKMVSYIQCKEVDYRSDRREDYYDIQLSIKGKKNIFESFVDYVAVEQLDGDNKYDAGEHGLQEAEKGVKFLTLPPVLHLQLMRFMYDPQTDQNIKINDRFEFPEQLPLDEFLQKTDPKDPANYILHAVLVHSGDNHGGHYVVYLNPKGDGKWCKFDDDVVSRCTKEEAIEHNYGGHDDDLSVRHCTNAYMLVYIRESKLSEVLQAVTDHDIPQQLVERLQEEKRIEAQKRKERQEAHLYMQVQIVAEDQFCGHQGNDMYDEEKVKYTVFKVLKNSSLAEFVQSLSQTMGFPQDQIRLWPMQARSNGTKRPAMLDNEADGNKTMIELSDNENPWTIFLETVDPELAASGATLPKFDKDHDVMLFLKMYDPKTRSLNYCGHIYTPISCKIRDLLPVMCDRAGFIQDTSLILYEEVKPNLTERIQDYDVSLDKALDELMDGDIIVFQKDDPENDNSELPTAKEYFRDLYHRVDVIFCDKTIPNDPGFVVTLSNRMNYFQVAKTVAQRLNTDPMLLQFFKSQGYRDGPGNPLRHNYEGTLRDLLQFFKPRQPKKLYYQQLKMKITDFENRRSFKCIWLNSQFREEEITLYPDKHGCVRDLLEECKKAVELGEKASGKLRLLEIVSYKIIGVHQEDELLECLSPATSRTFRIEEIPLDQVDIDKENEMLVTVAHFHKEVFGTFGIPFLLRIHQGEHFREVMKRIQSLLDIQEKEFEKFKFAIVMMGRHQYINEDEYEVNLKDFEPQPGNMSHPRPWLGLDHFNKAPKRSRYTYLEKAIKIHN

As for `CS(=O)(=O)c1ccc(NC(=O)c2cc(C#N)c(Sc3c(Cl)cncc3Cl)s2)cc1`, the inhibition entry (on Caspase-3 (Homo sapiens); in test [1]; in test [2]; in test [3]) was “inactive” each time. Moreover, the inhibition result in test [4] was “Active”.

(Values after ChEMBL document CHEMBL2157895, “Selective Dual Inhibitors of the Cancer-Related Deubiquitylating Proteases USP7 and USP47” (ACS Med Chem Lett, 2012).)
